By half-life is commonly meant how long it takes for the measured level to halve.

Consider two molecules from article PMC7561591 (European Journal of Medicinal Chemistry, 2020).

The nature of series [1]: Metabolic stability in human liver microsomes. It counts as in vitro ADME. Put shortly:
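Test compound (10 μM) preincubated 5 min at 37 °C with HLM (1 mg/mL) in 0.1 M phosphate buffer pH 7.4, then started with 2 mM NADPH under shaking at 37 °C. Samples at 0, 10, 20, 40 and 60 min quenched in cold acetonitrile with labetalol internal standard and centrifuged. Unchanged substrate and metabolites tracked; t1/2 and CLint from kinetic analysis.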
(In general: Liver microsomes are a subcellular fraction often used to study metabolism.)

For series [2] the following is noted: reference compounds of the solubility assay; cited from earlier work.

`Cc1cc(-c2ccccc2)nc2nc(C(=O)Nc3ccccc3C(N)=O)nn12` [Compound 23] registered an intrinsic clearance in series [1] (HLM, kinetic analysis in WebMetabase) of 4.18 μL/min∗ mgprot. Moreover, the half-life at 10 μM in series [1] (human, liver microsomes, pH 7.4) was found to be 2.77 h.

Consider `C[C@H]1O[C@@H](O[C@H]2[C@@H](O)C[C@H](O[C@H]3[C@@H](O)C[C@H](O[C@H]4CC[C@@]5(C)[C@H](CC[C@@H]6[C@@H]5C[C@@H](O)[C@]5(C)[C@@H](C7=CC(=O)OC7)CC[C@]65O)C4)O[C@@H]3C)O[C@@H]2C)C[C@H](O)[C@@H]1O` [Digossin], for which the “equilibrium solubility of reference compounds” value in series [2] was 84.0 µM.
